Series [1] has as its system Mus musculus. The series can be described thus: Anticonvulsant activity in ip dosed CF-1 albino mouse administered as single dose after 1 hr by corneal kindled mouse test. It counts as functional, organism-based. Summed up:
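Mice corneally kindled twice daily (3 mA, 3 s, about 12 days, tetracaine/saline drop before each stimulation) and re-stimulated the day before testing. Single i.p. dose given (n = 4 or 8), then challenged with 3 mA for 3 s at 1 h post-injection. EC50 (±SE) determined.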

For series [2], the system named is Mus musculus. As to the kind of experiment: Anticonvulsant activity in CF-1 albino mouse assessed as protection against maximal electroshock-induced seizures at 2 mg/kg, ip by MES test. It counts as functional, organism-based. Set-up: dose 2 mg/kg. A digest of the protocol:
(§1)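 Dosed i.p. at 0.01 ml/g from a DMSO stock diluted to 10% DMSO (v/v) final. Single doses tested in traditional MES or s.c. metrazol seizure tests at the time of peak effect. Scored qualitatively as number of animals protected from convulsions (groups of 4–8).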

The test system of series [3] is Mus musculus. The series can be described thus: Toxicity in ip dosed CF-1 albino mouse assessed as behavioral changes by rotarod test. It counts as organism-based. The settings on record: in vivo.
In series [4] the test system is Mus musculus. As to the kind of experiment: Anticonvulsant activity in CF-1 albino mouse assessed as protection against subcutaneous metrazol-induced seizures at 1 mg/kg, ip. It counts as functional, organism-based. Set-up: dose 1 mg/kg. Summed up:
as §1

The subject of series [5] is Mus musculus. As to the kind of experiment: Anticonvulsant activity in CF-1 albino mouse assessed as protection against maximal electroshock-induced seizures at 3 mg/kg, ip by MES test. It counts as functional, organism-based. Set-up: dose 3 mg/kg. Summed up:
as §1

Series [6] deals with Mus musculus. As to the kind of experiment: Anticonvulsant activity in CF-1 albino mouse assessed as protection against maximal electroshock-induced seizures at 1 mg/kg, ip by MES test. It counts as functional, organism-based. Set-up: dose 1 mg/kg. Summed up:
as §1

Series [7] has as its system Mus musculus. The series can be described thus: Anticonvulsant activity in ip dosed CF-1 albino mouse assessed as protection against 6 Hz psychomotor seizure after 1 hr by minimal clonic seizure test. To be noted: CF-1, ip. It counts as functional. Summed up: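 Corneal 6 Hz stimulation (32 mA, 3 s, CC97) applied 1 h post-dose (time of peak effect). Absence of minimal clonic/automatistic behavior counted as protection.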

In series [8] the test system is Mus musculus. As to the kind of experiment: Anticonvulsant activity in CF-1 albino mouse assessed as protection against subcutaneous metrazol-induced seizures at 3 mg/kg, ip. It counts as functional, organism-based. Set-up: dose 3 mg/kg. Summed up:
as §1

The target in series [9] is T1, Adenosine receptor A1 (Homo sapiens) (UniProt P30542).
T1 sequence (whole entry): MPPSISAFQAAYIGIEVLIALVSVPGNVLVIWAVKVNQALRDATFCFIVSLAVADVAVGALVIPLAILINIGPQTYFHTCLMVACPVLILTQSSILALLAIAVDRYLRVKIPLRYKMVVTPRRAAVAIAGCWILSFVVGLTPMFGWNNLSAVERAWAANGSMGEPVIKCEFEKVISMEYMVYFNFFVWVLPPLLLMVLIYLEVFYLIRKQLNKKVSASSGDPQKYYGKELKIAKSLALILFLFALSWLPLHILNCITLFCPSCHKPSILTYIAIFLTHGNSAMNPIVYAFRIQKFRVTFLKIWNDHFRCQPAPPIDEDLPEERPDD
The series can be described thus: Activity at human A1 adenosine receptor expressed in CHO cells assessed as inhibition of forskolin-stimulated cAMP production at 10 uM after 30 min. It counts as functional, cell-based.

A further series has as its target T2, Adenosine receptor A3 (Homo sapiens, UniProt P0DMS8).
T2 sequence (P0DMS8 whole entry): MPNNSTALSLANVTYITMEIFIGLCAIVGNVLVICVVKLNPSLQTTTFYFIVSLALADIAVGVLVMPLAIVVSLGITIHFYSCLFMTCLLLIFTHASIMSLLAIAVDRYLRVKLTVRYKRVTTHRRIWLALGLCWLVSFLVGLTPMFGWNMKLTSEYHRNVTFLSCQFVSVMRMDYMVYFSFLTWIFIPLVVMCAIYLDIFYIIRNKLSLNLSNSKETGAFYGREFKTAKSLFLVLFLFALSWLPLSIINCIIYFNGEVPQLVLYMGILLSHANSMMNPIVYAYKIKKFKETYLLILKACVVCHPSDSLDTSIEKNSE
The series can be described thus: Displacement of [125I]I-AB-MECA from human A3 adenosine receptor expressed in CHO cells after 60 min Packard Cobra 2 gamma-counter. It counts as cell-based.

The target in series [10] is T3, Adenosine receptor A2a (Homo sapiens, UniProt P29274). The series can be described thus: Displacement of [3H]CGS21680 from human A2a adenosine receptor expressed in HEK293 cells at 10 uM after 60 min by Perkin Elmer Liquid Scintillation Analyzer. It counts as cell-based.
Another series deals with T4, Adenosine receptor A1 (Homo sapiens, UniProt P30542).
T4 sequence (P30542 whole entry): T1 sequence (whole entry)
As to the kind of experiment: Displacement of [3H]R-PIA from human A1 adenosine receptor expressed in CHO cells after 60 min by Perkin Elmer Liquid Scintillation Analyzer. It counts as cell-based.

Series [11] deals with T1, Adenosine receptor A1 (Homo sapiens). As to the kind of experiment: Displacement of [3H]R-PIA from human A1 adenosine receptor expressed in CHO cells at 10 uM after 60 min by Perkin Elmer Liquid Scintillation Analyzer. It counts as cell-based.
Series [12] relates to Mus musculus. As to the kind of experiment: Toxicity in ip dosed CF-1 albino mouse assessed as behavioral changes after 4 hrs by rotarod test. It counts as organism-based. To be noted: in vivo.
Series [13] concerns the target Adenosine receptors; A1 & A3 (Homo sapiens) (UniProt P30542+P0DMS8). The series can be described thus: Selectivity ratio of Ki for human A3 adenosine receptor to Ki for human A1 adenosine receptor.
Series [14] addresses T3, Adenosine receptor A2a. As to the kind of experiment: Displacement of [3H]CGS21680 from human A2a adenosine receptor expressed in HEK293 cells after 60 min by Perkin Elmer Liquid Scintillation Analyzer. It counts as cell-based.
The species named for the next series is Homo sapiens. The series can be described thus: Selectivity ratio of Ki for human A2a adenosine receptor to Ki for human A1 adenosine receptor.

The source made the active and inactive calls. The rule behind the calls is not given here. A value given as a limit tells only on which side of the number the result lay.

T3 sequence (P29274 whole entry): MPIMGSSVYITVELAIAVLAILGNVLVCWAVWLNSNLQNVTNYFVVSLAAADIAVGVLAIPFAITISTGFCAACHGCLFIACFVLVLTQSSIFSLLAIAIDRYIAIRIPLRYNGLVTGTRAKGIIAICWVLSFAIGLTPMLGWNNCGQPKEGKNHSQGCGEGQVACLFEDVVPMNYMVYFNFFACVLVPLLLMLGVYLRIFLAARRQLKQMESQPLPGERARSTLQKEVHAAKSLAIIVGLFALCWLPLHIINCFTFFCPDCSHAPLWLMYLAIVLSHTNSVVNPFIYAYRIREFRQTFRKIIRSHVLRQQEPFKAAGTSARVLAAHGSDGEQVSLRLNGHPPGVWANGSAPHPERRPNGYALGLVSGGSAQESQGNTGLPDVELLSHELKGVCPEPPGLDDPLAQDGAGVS

Turning to `O[C@@H]1[C@H](O)[C@@H]2C[C@@H]2[C@H]1n1cnc2c(NC(C3CC3)C3CC3)nc(Cl)nc21`, in the series on Mus musculus [1], the EC50 came to 1.79 mg/kg. For the same compound, the result in the series with Mus musculus [2], in the series on Mus musculus [4], in the series on Mus musculus [5], in the series on Mus musculus [6] and in the series on Mus musculus [8] was inactive. For the same compound, the TD50 with Mus musculus [3] is greater than 30 mg/kg. In addition, the ED50 in the series with Mus musculus [7] was found to be 2.74 mg/kg.
With `CC(C)[C@H](Nc1nc(Cl)nc2c1ncn2[C@H]1[C@H](O)[C@H](O)[C@@H]2C[C@@H]21)C1CC1`, in series [9], the inhibition was 20.8%.
On the same count and under the same terms, as for `O[C@@H]1[C@H](O)[C@@H]2C[C@@H]2[C@H]1n1cnc2c(N[C@@H](CC3CC3)C3CC3)nc(Cl)nc21`, the figure is 24%.
For the compound `O[C@@H]1[C@H](O)[C@@H]2C[C@@H]2[C@H]1n1cnc2c(N[C@H](CC3CC3)C3CC3)nc(Cl)nc21`, in [9], the inhibition is 18.4%.
For the compound `NNc1nc(NC(C2CC2)C2CC2)c2ncn([C@H]3[C@H](O)[C@H](O)[C@@H]4C[C@@H]43)c2n1`, the Ki turned out to be 70 nM on Adenosine receptor A3 and 210 nM on Adenosine receptor A1. On Adenosine receptor A2a [10], the inhibition is 43%.
With `O[C@@H]1[C@H](O)[C@@H]2C[C@@H]2[C@H]1n1cnc2c(N[C@@H](c3ccccc3)C3CC3)nc(Cl)nc21`, the inhibition constant Ki came out at 790 nM on Adenosine receptor A3 and 3000 nM at Adenosine receptor A1. The inhibition in [9] was -7.4%; at Adenosine receptor A2a [10], 46%.
In the case of `CC[C@H](Nc1nc(Cl)nc2c1ncn2[C@H]1[C@H](O)[C@H](O)[C@@H]2C[C@@H]21)C1CC1`, the inhibition in [9] stood at 57.9%.
For the compound `O[C@@H]1[C@H](O)[C@@H]2C[C@@H]2[C@H]1n1cnc2c(NC(C3CCCC3)C3CCCC3)nc(Cl)nc21`, the inhibition in [11] amounted to 34%.
In the case of `NCCNC(=O)Cc1ccc(NC(=O)Cc2ccc(Nc3ncnc4c3ncn4[C@@H]3O[C@H](CO)[C@@H](O)[C@H]3O)cc2)cc1`, the outcome with Mus musculus [2], with Mus musculus [4], in the series with Mus musculus [5], in the series on Mus musculus [6] and with Mus musculus [8] was inactive. For the same compound, on Adenosine receptor A3, the Ki came to 12.4 nM. Moreover, the inhibition in series [9] came to 94%. Moreover, the 50% effective dose (ED50) in the series on Mus musculus [7] is 0.03 mg/kg. Also, in the series on Mus musculus [12], the TD50 came out at 0.14 mg/kg.
Regarding `OC[C@H]1O[C@@H](n2cnc3c(NC4CCCC4)ncnc32)[C@H](O)[C@@H]1O`, the inhibition in series [9] turned out to be 100%.
Take `OC[C@H]1O[C@@H](n2cnc3c(NC4CCCC4)nc(Cl)nc32)[C@H](O)[C@@H]1O`: the outcome in the series with Mus musculus [2], with Mus musculus [4], with Mus musculus [5], in the series with Mus musculus [6] and in the series with Mus musculus [8] was inactive. In addition, the ED50 in the series with Mus musculus [7] turned out to be 0.12 mg/kg.
As to `CC[C@@H](Nc1nc(Cl)nc2c1ncn2[C@H]1[C@H](O)[C@H](O)[C@@H]2C[C@@H]21)C1CC1`, the inhibition in [9] was 37.3%.
Regarding `O[C@@H]1[C@H](O)[C@@H]2C[C@@H]2[C@H]1n1cnc2c(NC(C3CC3)C3CC3)ncnc21`, the results for the inhibition constant Ki on Adenosine receptor A3 and at Adenosine receptor A1 were 17 nM and 56.1 nM, respectively. Further, on Adenosine receptor A2a [10], the inhibition was found to be 38%.
For `O[C@@H]1[C@H](O)[C@@H]2C[C@@H]2[C@H]1n1cnc2c(NCC(C3CC3)C3CC3)nc(Cl)nc21`, the inhibition was -9% in [9] and 45% on Adenosine receptor A2a [10].
Regarding `O[C@@H]1[C@H](O)[C@@H]2C[C@@H]2[C@H]1n1cnc2c(N[C@H](C3CCC3)C3CC3)nc(Cl)nc21`, the values for the inhibitory constant (Ki) at Adenosine receptor A3, at Adenosine receptor A2a [14] and on Adenosine receptor A1 were 2790 nM, 6.45 µM and 120 nM, respectively. Moreover, the inhibition in [9] is 18.1%. In addition, the Ratio Ki in [13] was 23; in the series filed under Homo sapiens it was 53.
Turning to `COC(=O)c1cnn(-c2nc(NC(C3CC3)C3CC3)c3ncn([C@H]4[C@H](O)[C@H](O)[C@@H]5C[C@@H]54)c3n2)c1`, the values for the Ki at Adenosine receptor A3, at Adenosine receptor A2a [14] and at Adenosine receptor A1 were 490 nM, 4.11 µM and 730 nM, respectively.
On to `O[C@@H]1[C@H](O)[C@@H]2C[C@@H]2[C@H]1n1cnc2c(N[C@H](c3ccccc3)C3CC3)nc(Cl)nc21`, for which the inhibition is 50% in [11], -2.4% in series [9] and 36% on Adenosine receptor A2a [10]. Further, on Adenosine receptor A3, the Ki was 2200 nM.
In the case of `O[C@@H]1[C@H](O)[C@@H]2C[C@@H]2[C@H]1n1cnc2c(N[C@@H](C3CCC3)C3CC3)nc(Cl)nc21`, the inhibition constant (Ki) on Adenosine receptor A3 is 2930 nM; on Adenosine receptor A2a [14], 5.47 µM; on Adenosine receptor A1, 270 nM. Moreover, in series [9], the inhibition came to 33.4%.
In the case of `O=C(O)c1cnn(-c2nc(NC(C3CC3)C3CC3)c3ncn([C@H]4[C@H](O)[C@H](O)[C@@H]5C[C@@H]54)c3n2)c1`, the Ki on Adenosine receptor A3 is 640 nM; at Adenosine receptor A1, 1080 nM. Moreover, the inhibition at Adenosine receptor A2a [10] was 17%.
Consider `O[C@@H]1[C@H](O)[C@@H]2C[C@@H]2[C@H]1n1cnc2c(NC(C3CC3)C3CC3)nc(I)nc21`, for which the figures for the Ki at Adenosine receptor A3, at Adenosine receptor A2a [14] and at Adenosine receptor A1 were 182 nM, 2.23 µM and 488 nM, respectively.
On to `CC(C)[C@@H](Nc1nc(Cl)nc2c1ncn2[C@H]1[C@H](O)[C@H](O)[C@@H]2C[C@@H]21)C1CC1`, for which, in series [9], the inhibition was 33.8%.

Source of the values: ChEMBL document CHEMBL2169760 (J Med Chem, 2012).
